Data from ChEMBL document CHEMBL3779892, “Increasing the binding affinity of VEGFR-2 inhibitors by extending their hydrophobic interaction with the active site: Design, synthesis and biological evaluation of 1-substituted-4-(4-methoxybenzyl)phthalazine derivatives” (Eur J Med Chem, 2016).

How the values were obtained:
[1] = Growth inhibition of human SKOV3 cells at 10 uM after 48 hrs by sulforhodamine B assay; format: functional; conditions: SK-OV-3, 48 h, read-out: GI
Method in brief: (§1)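 Run at NCI on the 60-line panel. Cells grown in RPMI 1640 with 5% FBS and 2 mM L-glutamine, plated at 5000–40,000 cells/well by doubling time, and held 24 h at 37 °C before dosing. Drug (DMSO stock) given at a single final 10 µM in triplicate wells for 48 h. Adherent cells fixed with cold TCA (10% final), suspension cells with 16% TCA. SRB stain read at 515 nm. Percent growth from Tz, C and Ti.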

786-0 = assay: Growth inhibition of human 786-0 cells at 10 uM after 48 hrs by sulforhodamine B assay; format: functional; conditions: 786-0, 48 h, read-out: GI; method in brief: as §1
MDA-MB-231 = assay: Growth inhibition of human MDA-MB-231 cells at 10 uM after 48 hrs by sulforhodamine B assay; format: functional; conditions: MDA-MB-231, 48 h, read-out: GI; method in brief: as §1
[2] = Growth inhibition of human SF268 cells at 10 uM after 48 hrs by sulforhodamine B assay; format: functional; conditions: SF-268, 48 h, read-out: GI; method in brief: as §1
KM12 = assay: Growth inhibition of human KM12 cells at 10 uM after 48 hrs by sulforhodamine B assay; format: functional; conditions: KM12, 48 h, read-out: GI; method in brief: as §1
Malme-3M = assay: Growth inhibition of human MALME-3M cells at 10 uM after 48 hrs by sulforhodamine B assay; format: functional; conditions: read-out: GI; method in brief: as §1
[3] = Growth inhibition of human HCT116 cells at 10 uM after 48 hrs by sulforhodamine B assay; format: functional; conditions: HCT-116, 48 h, read-out: GI; method in brief: as §1
[4] = Growth inhibition of human RPMI8226 cells at 10 uM after 48 hrs by sulforhodamine B assay; format: functional; conditions: RPMI-8226, 48 h, read-out: GI; method in brief: as §1
[5] = Growth inhibition of human HCT15 cells at 10 uM after 48 hrs by sulforhodamine B assay; format: functional; conditions: HCT-15, 48 h, read-out: GI; method in brief: as §1
NCI-H23 = assay: Growth inhibition of human NCI-H23 cells at 10 uM after 48 hrs by sulforhodamine B assay; format: functional; conditions: NCI-H23, 48 h, read-out: GI; method in brief: as §1
[6] = Growth inhibition of human Caki1 cells at 10 uM after 48 hrs by sulforhodamine B assay; format: functional; conditions: CAKI-1, 48 h, read-out: GI; method in brief: as §1
[7] = Growth inhibition of human OVCAR5 cells at 10 uM after 48 hrs by sulforhodamine B assay; format: functional; conditions: OVCAR-5, 48 h, read-out: GI; method in brief: as §1
[8] = Growth inhibition of human PC3 cells at 10 uM after 48 hrs by sulforhodamine B assay; format: functional; conditions: PC-3, 48 h, read-out: GI; method in brief: as §1
[9] = Growth inhibition of human IGROV1 cells at 10 uM after 48 hrs by sulforhodamine B assay; format: functional; conditions: IGROV-1, 48 h, read-out: GI; method in brief: as §1
A498 = assay: Growth inhibition of human A498 cells at 10 uM after 48 hrs by sulforhodamine B assay; format: functional; conditions: A498, 48 h, read-out: GI; method in brief: as §1
[10] = Growth inhibition of human Hs 578T cells at 10 uM after 48 hrs by sulforhodamine B assay; format: functional; conditions: read-out: GI; method in brief: as §1
NCI-H460 = assay: Growth inhibition of human NCI-H460 cells at 10 uM after 48 hrs by sulforhodamine B assay; format: functional; conditions: NCI-H460, 48 h, read-out: GI; method in brief: as §1
[11] = Growth inhibition of human RXF393 cells at 10 uM after 48 hrs by sulforhodamine B assay; format: functional; conditions: RXF 393, 48 h, read-out: GI; method in brief: as §1
[12] = Growth inhibition of human BT549 cells at 10 uM after 48 hrs by sulforhodamine B assay; format: functional; conditions: BT-549, 48 h, read-out: GI; method in brief: as §1
NCI-H226 = assay: Growth inhibition of human NCI-H226 cells at 10 uM after 48 hrs by sulforhodamine B assay; format: functional; conditions: NCI-H226, 48 h, read-out: GI; method in brief: as §1
[13] = Growth inhibition of human OVCAR4 cells at 10 uM after 48 hrs by sulforhodamine B assay; format: functional; conditions: OVCAR-4, 48 h, read-out: GI; method in brief: as §1
CCRF-CEM = assay: Growth inhibition of human CCRF-CEM cells at 10 uM after 48 hrs by sulforhodamine B assay; format: functional; conditions: read-out: GI; method in brief: as §1
NCI-H522 = assay: Growth inhibition of human NCI-H522 cells at 10 uM after 48 hrs by sulforhodamine B assay; format: functional; conditions: NCI-H522, 48 h, read-out: GI; method in brief: as §1
serum albumin = serum albumin (Bos taurus, UniProt P02769); assay: Binding affinity to bovine serum albumin at pH 7.4 at 25 degC by equilibrium dialysis method; format: ADME; conditions: cattle, read-out: PB (converted)
Chain of serum albumin (P02769 whole entry): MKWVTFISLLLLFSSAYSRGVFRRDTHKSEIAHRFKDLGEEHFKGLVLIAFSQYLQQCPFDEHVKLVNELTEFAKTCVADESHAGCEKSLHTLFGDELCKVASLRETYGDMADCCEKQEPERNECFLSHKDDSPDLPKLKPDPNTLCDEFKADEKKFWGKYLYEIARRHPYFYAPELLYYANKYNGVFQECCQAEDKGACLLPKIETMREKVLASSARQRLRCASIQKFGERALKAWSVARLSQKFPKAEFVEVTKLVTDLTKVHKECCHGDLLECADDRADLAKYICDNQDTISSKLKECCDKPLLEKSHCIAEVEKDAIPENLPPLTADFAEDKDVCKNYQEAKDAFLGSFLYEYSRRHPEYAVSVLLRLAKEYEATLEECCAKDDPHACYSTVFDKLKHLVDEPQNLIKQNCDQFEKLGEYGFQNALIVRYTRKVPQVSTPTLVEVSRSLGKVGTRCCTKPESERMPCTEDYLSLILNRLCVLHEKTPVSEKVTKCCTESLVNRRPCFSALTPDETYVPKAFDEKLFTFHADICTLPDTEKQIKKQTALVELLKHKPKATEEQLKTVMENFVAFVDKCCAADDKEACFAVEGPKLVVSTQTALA

- fraction unbound (serum albumin): 0.921
Compound: COc1ccc(Cc2nnc(Nc3ccc(NC(=O)Nc4ccc(OC)cc4)cc3)c3ccccc23)cc1
- inhibition of growth at 10 µM [1]: < 30%
- inhibition of growth at 10 µM (786-0): 63%
- inhibition of growth at 10 µM (MDA-MB-231): 46%
- inhibition of growth at 10 µM [2]: < 30%
- inhibition of growth at 10 µM (KM12): 39%
- inhibition of growth at 10 µM (Malme-3M): 31%
- inhibition of growth at 10 µM [3]: 34%
- inhibition of growth at 10 µM [4]: 91%
- inhibition of growth at 10 µM [5]: 39%
- inhibition of growth at 10 µM (NCI-H23): < 30%
- inhibition of growth at 10 µM [6]: < 30%
- inhibition of growth at 10 µM [7]: < 30%
- inhibition of growth at 10 µM [8]: 30%
- inhibition of growth at 10 µM [9]: < 30%
- inhibition of growth at 10 µM (A498): < 30%
- inhibition of growth at 10 µM [10]: 96%
- inhibition of growth at 10 µM (NCI-H460): < 30%
- inhibition of growth at 10 µM [11]: 100%
- inhibition of growth at 10 µM [12]: 31%
- inhibition of growth at 10 µM (NCI-H226): < 30%
- inhibition of growth at 10 µM [13]: < 30%
- inhibition of growth at 10 µM (CCRF-CEM): 40%
- inhibition of growth at 10 µM (NCI-H522): 36%
